From PubChem BioAssay
M1 PAM: positive allosteric modulators of human M1 muscarinic receptor; P11229; CHO-K1 hM1, Fluo-8 calcium fluorescence, ACh EC20; 0% = ACh EC20, 100% = maximal ACh; activation, % at 3 µM; 360,000 tested, 0.088% active; AID 588819; in the data active = activation above about 19%, passing the limit was not always enough
Target sequence (P11229 whole entry, looked up): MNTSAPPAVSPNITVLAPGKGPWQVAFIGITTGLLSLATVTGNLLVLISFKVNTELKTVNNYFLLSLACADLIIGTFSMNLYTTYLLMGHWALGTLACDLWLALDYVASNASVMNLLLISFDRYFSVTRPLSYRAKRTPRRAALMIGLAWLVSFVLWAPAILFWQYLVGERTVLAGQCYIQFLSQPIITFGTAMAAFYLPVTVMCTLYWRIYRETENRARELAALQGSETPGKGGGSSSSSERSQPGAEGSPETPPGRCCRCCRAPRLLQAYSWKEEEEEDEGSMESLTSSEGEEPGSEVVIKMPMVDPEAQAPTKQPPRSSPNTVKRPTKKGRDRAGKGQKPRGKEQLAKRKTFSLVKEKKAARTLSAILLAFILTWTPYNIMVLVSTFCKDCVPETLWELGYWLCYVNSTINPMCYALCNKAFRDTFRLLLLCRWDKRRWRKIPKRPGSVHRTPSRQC
CHRM1 antagonist: human CHRM1 antagonism; P11229; CHO-K1 hM1, Fluo-8 calcium fluorescence, ACh EC80 antagonist; inhibition, % at 3 µM; 360,000 tested, 1.3% active;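 active = percent inhibition above its own plate's cutoff, namely the mean of that plate's compound wells plus 3 SD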;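 note: peak over basal fluorescence ratio during 140 s after agonist addition; 0% = ACh EC80 plus DMSO and 100% = DMSO alone without agonist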
M1 ag: human M1 muscarinic receptor agonism. P11229. CHO-K1 hM1, Fluo-8 calcium fluorescence, agonist mode; 0% DMSO, 100% acetylcholine EC100. activation, % at 3 µM. 360,000 tested, 0.33% active. AID 588814;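 active = activation above the run's mean compound activation plus 3 SD, cut at about 16% in these data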;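 note: peak over basal fluorescence ratio within a 140 s kinetic read after compound addition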
TAAR1 ag: human TAAR1 agonism. CHO RD-HGA16 TAAR1, Fluo-8 calcium fluorescence; vehicle wells 0%, saturating PEA agonist 100%. 360,000 tested, 0.99% active. activation, % at 3 µM. Q96RJ0;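 active = activation above the mean activation of all test compounds in the run plus 3 SD, cut at about 38% in these data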
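Test system: RD-HGA16 (CHO) cells co-expressing Gα16 and hTAAR1 | Doses: Single dose, 3 µM | Schedule: 17-24 h seeding, 75 min 37 °C dye, 30 min RT | Evaluation: % activation from peak over basal fluorescence ratio, DMSO-to-PEA scaled | Technique: Kinetic Fluo-8 calcium fluorescence | Benchmarks: Low control DMSO, high control PEA (EC100)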
TAAR1 antagonist: human TAAR1 antagonism; CHO RD-HGA16 TAAR1, Fluo-8 calcium fluorescence, antagonist; inhibition, % at 3 µM; 360,000 tested, 1.5% active; AID 624466;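 active = inhibition above a per-plate cutoff, the mean inhibition of test compounds on that plate plus 3 SD, cut at about 49% in these data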;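 note: 0% = DMSO plus EC80 beta-PEA response and 100% = DMSO alone without agonist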
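Assay system: CHO-derived RD-HGA16 cells stably expressing human TAAR1 plus Gα16. Timing: 140 s kinetic read after compound, 140 s after agonist. Technique: kinetic Fluo-8 calcium fluorescence measurement. Measure: % inhibition of agonist calcium response.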
* = called active by the depositor; x = no result shown. Only some compounds are listed: those with a hit (about 3.4% of all), similar ones and a draw of the others.

SMILES	M1 PAM	CHRM1 antagonist	M1 ag	TAAR1 ag	TAAR1 antagonist
O=C(Nc1cccnc1)c1ccc(CSc2ccc(Cl)cc2)o1	x	x	x	5.7	45.8
C=CC[C@@H](CC(=O)N[C@@H](CO)Cc1ccccc1)C(=O)N[C@H](COC(=O)[C@@H](CC=C)CC(=O)OC(C)(C)C)Cc1ccccc1	0.3	-0.7	-2.7	0.0	-3.1
COC(=O)[C@@]1(Sc2ccc(C)cc2)CC(=O)N(c2ccc3c(ccn3C)c2)[C@@H]1c1ccccc1	x	x	x	3.3	55.0*
Cc1cc(C(C)(C)C)ccc1OCCN1CCCC1	0.0	-20.5	-4.0	28.5	-7.9
CC(C)CC1C(=O)N(Cc2cn(CCC3OCCCO3)nn2)CCS(=O)(=O)N1Cc1ccc(-c2ccncc2)cc1 (stereo unspecified)	2.9	-12.7	-1.4	14.7	24.1
CC(=O)c1cccc(NC(=O)c2ccc(S(=O)(=O)N3CCCC3)cc2)c1	-14.8	25.3*	-10.9	0.7	3.5
NC(=O)c1nsc(C(=O)N(c2ccccc2)C(C(=O)NC2CCCC2)c2ccncc2)c1N (stereo unspecified)	2.5	-6.0	-1.0	0.2	-24.3
C[C@@H]1CN([C@@H](C)CO)C(=O)c2cc(NC(=O)Nc3ccccc3)ccc2O[C@@H](C)CCCCO[C@H]1CN(C)C(=O)Nc1ccc(C(F)(F)F)cc1	2.7	-12.3	-2.2	0.6	2.3
COc1ccc(NC(=O)c2ccc(COc3ccccc3Br)o2)cc1OC	-0.3	10.2	-0.7	4.4	80.3*
COc1ccc(-c2noc(CCC(=O)N3CCN(c4cccc(OC)c4)CC3)n2)cc1	-18.4	24.9	1.0	10.8	52.7*
CCOC(=O)c1sc(NC(=O)c2cc(-c3ccccc3C)nc3ccccc23)c(C#N)c1C	-10.9	15.3	6.5	15.1	-4.7
CC(=O)c1ccc(NC(=O)c2ccc(S(=O)(=O)N3CCCC3)cc2)cc1	-9.8	13.1	-7.2	8.1	2.1
O=C(NCCn1cc(SCC(=O)N2CCOCC2)c2ccccc21)c1c(F)cccc1F	-4.0	-1.1	-1.7	6.6	28.1
O=C(O)c1ccccc1-c1nnc2c(Cl)cc(C(F)(F)F)cn12	5.2	95.0*	0.3	3.4	-5.2
COC(=O)C1=C(C)N(C)C(=NCc2ccc(OC)cc2)NC1c1ccccc1 (stereo unspecified)	x	x	x	1.2	-10.9
COC(=O)[C@@]12C[C@@H](CC(=O)N3CCOCC3)C(=O)N(Cc3ccco3)C1=CCC(C)(C)C2	x	x	x	0.4	-9.1
CN1CCC(OC(=O)COc2ccccc2)CC1	-18.1	51.3*	-3.1	20.9	-2.5
CCOC(=O)CC1CCCCN1C(=O)c1cc(COc2cccc3cnccc23)on1 (stereo unspecified)	-20.3	72.0*	6.3	8.7	30.6
CCOC(=O)C1CCCN(C(=O)/C=C/c2cc(OC)c(OC)c(OC)c2)C1 (stereo unspecified)	-5.5	4.9	23.9*	12.2	2.8
S=C(Nc1ccc(Cl)c(Cl)c1)NC1CCCCC1	-29.3	44.4*	-3.5	x	x
O=C(NCCc1c[nH]c2ccccc12)C(=O)c1c[nH]c2ccccc12	-2.4	5.1	-0.3	39.6*	62.1*
O=C(N/N=C/c1cccnc1)c1cccc(NC(=O)c2cccc(Br)c2)c1	-5.7	7.9	-6.3	14.8	51.4*
COc1ccc(-c2csc(NC(=O)C3CCN(c4ncnc5sc(C)c(C)c45)CC3)n2)cc1OC	-12.0	46.4*	-3.0	1.8	50.2*
CC(=O)Nc1cccc(NC(=O)c2ccc3c(c2)CCN3S(=O)(=O)c2ccccc2)c1	-5.4	7.7	0.6	5.0	49.8*
Oc1ccccc1/C=N/N1CCCCC1	-4.9	5.0	31.1*	3.9	-6.6
SMILES	M1 PAM	CHRM1 antagonist	M1 ag	TAAR1 ag	TAAR1 antagonist
CC(=O)c1ccc(NC(=O)c2ccc(C)c(Br)c2)cc1	-5.1	-4.9	-6.1	24.9	9.2
Oc1ccccc1N=N/C(=N/Nc1ccccc1O)c1ccccc1	-0.9	1.6	-5.2	1.4	-1.9
O=C(N/N=C/C=C\c1ccccc1[N+](=O)[O-])c1cc(-c2ccc3ccccc3c2)n[nH]1	-2.4	9.9	-3.5	2.5	53.3*
Cc1ccc(SC(=O)c2c([N+](=O)[O-])c(C)nn2C)cc1	-27.1	62.4*	-8.6	-1.4	-15.9
C[C@H](c1ccccc1)N1C[C@@H](COCc2ccccc2)Oc2cccc(F)c2S1(=O)=O	x	x	x	1.9	9.5
CCOc1ccc(CN2CCCC(N3CCN(c4ccc(OC)cc4)CC3)C2)cc1 (stereo unspecified)	-19.2	34.5*	-8.6	-1.4	4.4
CC1Sc2ccc(S(=O)(=O)CCC(=O)N3CCN(c4ccccc4)CC3)cc2NC1=O (stereo unspecified)	-8.3	17.3	-0.3	8.3	2.6
